This is an account of results in ChEMBL document CHEMBL4665767, “Synthesis and biological evaluation of semi-synthetic albocycline analogs” (2020).

The subject of assay [1] is Staphylococcus aureus. Description: Antibacterial activity against methicillin sensitive Staphylococcus aureus UAMS1. The class given is functional. The procedure, abridged: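 Broth microdilution in Mueller Hinton broth; DMSO stocks (12.8 mg/mL) serially diluted, 2 µL added per well, giving up to 256 µg/mL. Inoculum grown at 37 °C, 200 rpm to OD600 0.18, diluted to final 3x10^5 cells/mL, count confirmed by plating. Technical duplicate; 16-24 h at 37 °C; MIC = lowest concentration with visual growth inhibition.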

The subject of assay [2] is Pseudomonas aeruginosa. Description: Antibacterial activity against Pseudomonas aeruginosa. Type of assay: functional, organism-based. The gist of the method:
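Twofold serial dilutions in 96-well microtiter plates from a 10 mg/mL DMSO starting concentration; DMSO solvent control, kanamycin positive control. Wells inoculated with 1:100 dilution of overnight cultures (P. aeruginosa strain PA10). Incubated 37 °C for 24 h; MIC scored as lowest well showing growth inhibition.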

For assay [3], the system named is Acinetobacter baumannii. Nature of the assay: Antibacterial activity against Acinetobacter baumannii. The class given is functional, organism-based.
For assay [4], the system named is Escherichia coli. Nature of the assay: Antibacterial activity against Escherichia coli. The class given is functional, organism-based.
The test system of assay [5] is Staphylococcus aureus. Description: Antibacterial activity against methicillin resistant Staphylococcus aureus USA300. The class given is functional. The procedure, abridged: (§1)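 Broth microdilution MIC in Mueller Hinton broth. Stocks 12.8 mg/mL in DMSO, serially diluted twofold, 2 µL added per well (top final 256 µg/mL). Inoculum grown at 37 °C, 200 rpm to OD600 0.18, then diluted to 3x10^5 cells/mL final, checked by plate count. Incubated 16-24 h at 37 °C, technical duplicates. MIC read as lowest concentration with visible growth inhibition.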

Assay [6] has as its system Staphylococcus aureus. Nature of the assay: Potency index, ratio of albocycline MIC to test compound MIC for methicillin resistant Staphylococcus aureus USA300. Type of assay: functional.
The subject of assay [7] is Staphylococcus aureus. Nature of the assay: Antibacterial activity against vancomycin-resistant Staphylococcus aureus. The class given is functional. The procedure, abridged: as §1
For assay [8], the system named is Staphylococcus aureus. Nature of the assay: Antibacterial activity against vancomycin-intermediate Staphylococcus aureus. The class given is functional. The procedure, abridged:
as §1

For assay [9], the system named is Staphylococcus aureus. Nature of the assay: Antibacterial activity against methicillin resistant Staphylococcus aureus. Type of assay: functional. The gist of the method: as §1

Molecules are shown by their SMILES. Values after ≈ are worked out from the molar mass of the structure shown. Active and inactive are the calls of the source.

On to `CO[C@H]1/C=C/[C@@](C)(O)/C=C/C(=O)O[C@H](C)[C@@H](C)CC/C=C/1CO`, for which 32 µg/mL (≈ 98.6 µM) was the least that counted as inhibitory in [1] (MIC).

Consider `CO[C@H]1/C=C/[C@@](C)(O)/C=C/C(=O)O[C@H](C)[C@@H](C)CC/C=C/1C=O`, for which the MIC (commonly the smallest concentration in the dilution series that meets the test's criterion for growth inhibition) in [1] worked out at 32 µg/mL (≈ 99.3 µM).

For the compound `CO[C@H]1/C=C/[C@@](C)(O)C(SCCN)CC(=O)O[C@H](C)[C@@H](C)CC/C=C/1C` (mixture of isomers), the outcome in assay [2], in [3] and in assay [4] was inactive. Further, the MIC is 256 µg/mL in assay [5] and 128 µg/mL in assay [1].

As to `CO[C@H]1/C=C/[C@@](C)(OC(=O)c2ccc(F)cc2)/C=C/C(=O)O[C@H](C)[C@@H](C)CC/C=C/1C`, the Ratio in assay [6] was 2. In addition, the minimal inhibitory concentration (MIC) in assay [5] and in assay [1] was 1 µg/mL (≈ 2.32 µM) each time.

In the case of `C/C1=C\CC[C@H](C)[C@@H](C)OC(=O)/C=C/[C@](C)(O)/C=C/[C@@H]1O`, the MIC in [5] worked out at 4 µg/mL (≈ 13.6 µM); in assay [1] it was 8 µg/mL (≈ 27.2 µM).

With `CO[C@H]1/C=C/[C@@](C)(O)/C=C/C(=O)O[C@H](C)[C@@H](C)CC/C=C/1COP(=O)(Oc1ccccc1)Oc1ccccc1`, the MIC in [5] and in assay [1] was more than 256 µg/mL throughout.

`COC/C1=C\CC[C@H](C)[C@@H](C)OC(=O)/C=C/[C@](C)(O)/C=C/[C@@H]1OC` showed an MIC in assay [1] of 128 µg/mL (≈ 378 µM).

Regarding `CO[C@H]1/C=C/[C@@](C)(O)/C=C/C(=O)O[C@H](C)[C@@H](C)CC/C=C/1C`, the MIC in assay [7] amounted to 0.5 µg/mL (≈ 1.62 µM); in assay [8] it was 0.5 µg/mL (≈ 1.62 µM); in assay [9] it was 0.5 µg/mL (≈ 1.62 µM); in [5], 2 µg/mL (≈ 6.48 µM); in assay [1], 2 µg/mL (≈ 6.48 µM).

`C#CCO[C@@]1(C)/C=C/C(=O)O[C@H](C)[C@@H](C)CC/C=C(\C)[C@@H](OC)/C=C/1`: the MIC in [1] is more than 256 µg/mL.
